Pf Dd2 inh: blocks growth of Plasmodium falciparum Dd2 parasites. P. falciparum Dd2 growth, SYBR Green, 72 h; stronger effect = lower value. activity change, % at 10 µM. 94,000 tested, 2.3% active; in the data active means activity change below about -80%; inconclusive means no clear call, values can overlap the other calls
IDH1 mut inh: inhibitors of human IDH1 R132H; O75874; IDH1 R132H reductase, diaphorase/resazurin fluorescence, 60 min; inhibition, % at 10 µM; 70,000 tested, 0.18% active; in the data active means inhibition above about 34%; inconclusive means no clear call, values can overlap the other calls; inactive means below about 11%;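 further: 0% = DMSO and 100% = no enzyme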
GASC1 inh: KDM4C (human) demethylase inhibition. inhibition, % at 12.5 µM. AID 720574. 96,000 tested, 0.15% active. GST-KDM4C 2-372, H3K9me3 peptide, LANCE TR-FRET. Q9H3R0;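 active means mean replicate inhibition above about 25%, with at least 55% of replicates also reaching it, limit read from the data, passing the limit was not always enough; inconclusive means only one of those two conditions met; inactive means neither condition met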
Target sequence (Q9H3R0 2-372 limits assumed): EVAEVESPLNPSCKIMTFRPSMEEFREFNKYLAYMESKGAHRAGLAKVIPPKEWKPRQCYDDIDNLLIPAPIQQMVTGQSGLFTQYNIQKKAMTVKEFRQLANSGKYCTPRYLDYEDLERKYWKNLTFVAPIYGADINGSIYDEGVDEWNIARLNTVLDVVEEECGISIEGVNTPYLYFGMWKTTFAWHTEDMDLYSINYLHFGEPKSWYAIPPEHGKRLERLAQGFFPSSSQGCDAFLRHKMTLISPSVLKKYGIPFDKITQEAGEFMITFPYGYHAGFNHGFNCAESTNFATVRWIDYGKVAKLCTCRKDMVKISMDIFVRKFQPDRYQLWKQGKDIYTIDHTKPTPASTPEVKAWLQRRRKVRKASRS
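Compound: one test concentration per compound; Material: GST-GASC-1 enzyme fragment 2-372; Amount: GASC-1 enzyme at 10 nM final in reaction; Also added: H3K9me3 peptide substrate, Fe(II), 2-oxoglutarate; Technique: LANCE TR-FRET; Times: 30 min demethylation and 1 h detection at room temperature.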
T cruzi growth: T. cruzi proliferation inhibition | T. cruzi beta-gal in NIH3T3, GalScreen luminescence, 90 h | inhibition, % at 8.34 µM | 77,000 tested, 5.9% active;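 active means mean inhibition above about 93%, with at least 55% of replicates each passing it, limit read from the data, passing the limit was not always enough; inconclusive means only one of those two conditions holds; inactive means neither condition holds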
Starred values were filed as active, the others as inactive; ? = inconclusive; nt = not tested or not shown. Most compounds without a hit are left out; they make up all but 5.9% or so of the library.

SMILES	Pf Dd2 inh	IDH1 mut inh	GASC1 inh	T cruzi growth
C[C@H]1CN([C@@H](C)CO)C(=O)Cc2cc(NC(=O)C3CCCCC3)ccc2O[C@H]1CN(C)Cc1ccc(C(=O)Nc2ccccc2N)cc1	?	0	0	89
C[C@@H]1CN([C@@H](C)CO)S(=O)(=O)c2ccc(C3=CCCCC3)cc2O[C@H]1CN(C)C(=O)Cc1cccnc1	-31	45*	0	60
C[C@@H]1CN([C@@H](C)CO)C(=O)c2cccc(NC(=O)Nc3ccc(C(F)(F)F)cc3)c2O[C@H]1CN(C)C(=O)Nc1cccc2ccccc12	-88*	1	1	88
COc1ccc(NC(=O)Nc2ccc3c(c2)C(=O)N([C@@H](C)CO)C[C@H](C)[C@@H](CN(C)Cc2ccc(C(F)(F)F)cc2)OCCCC[C@@H](C)O3)cc1	-91*	nt	-2	66
CC(C)C#Cc1ccc([C@H]2[C@H]3CN(C(=O)NC(C)C)CCCCN3[C@H]2CO)cc1	11	nt	-1	54
CC(C)NC(=O)N(C)C[C@H]1Oc2ccc(NS(=O)(=O)c3ccc(Cl)cc3)cc2C(=O)N([C@H](C)CO)C[C@H]1C	6	2	-1	-24
COc1ccc(S(=O)(=O)Nc2ccc3c(c2)C(=O)N([C@@H](C)CO)C[C@H](C)[C@@H](CN(C)C(=O)Nc2ccccc2)OCCCC[C@H](C)O3)cc1	-51	nt	1	10
COc1cccc(NC(=O)N[C@@H]2C=C[C@@H](CC(=O)N3CCCCC3)O[C@@H]2CO)c1	-1	nt	34*	nt
O=C(CSC1=NCCN1)C1COc2ccccc2O1 (configuration not stated)	nt	39*	nt	nt
Cc1ccc(S(=O)(=O)NCC(=O)Nc2ccc(C)c(Cl)c2)cc1	nt	0	nt	nt
Cc1ccc(S(=O)(=O)Nc2cccc3c2O[C@H](CN(C)Cc2ccc(C(=O)Nc4ccccc4N)cc2)[C@H](C)CN([C@H](C)CO)C3=O)cc1	-85*	nt	3	50
CN(C)C(=O)C[C@H]1C[C@H]2c3cc(NC(=O)Nc4ccc(C(F)(F)F)cc4)ccc3O[C@H]2[C@H](CO)O1	-40	3	-3	-39
COCc1cn([C@@H]2C[C@@H]3O[C@@H](CO)CC[C@@H]3O[C@@H]2CCc2ccc(-c3ccc(OC)cc3)cc2)nn1	-84*	nt	nt	nt
C[C@@H]1CN([C@H](C)CO)S(=O)(=O)c2ccc(C3=CCCC3)cc2O[C@@H]1CN(C)C(=O)c1ccc(F)cc1	-21	7	1	nt
O=C(C[C@H]1CC[C@H](NC(=O)C2CC2)[C@H](CO)O1)NC1CCC1	14	0	4	0
Cc1ccccc1S(=O)(=O)N1[C@H](CO)[C@@H](c2ccc(C#CC3CCCCC3)cc2)[C@@H]1C#N	-83*	nt	-3	90
CC(C)NC(=O)Nc1ccc2c(c1)CC(=O)N([C@H](C)CO)C[C@@H](C)[C@H](CN(C)C(=O)NC1CCCCC1)O2	2	-2	2	0
COc1ccc(C#Cc2cnc3c(c2)C(=O)N([C@H](C)CO)C[C@H](C)[C@H](CN(C)S(=O)(=O)c2cccc(F)c2)O3)cc1OC	-87*	nt	-4	53
COc1ccc(C#Cc2ccc3c(c2)[C@H]2[C@H](CCN2C(=O)C2CCC2)[C@@H](CO)N3)cc1	-86*	nt	-2	nt
COc1ccc2c3c([nH]c2c1)[C@H](CO)N(Cc1cccc(F)c1)CC31CN(CC2CC2)C1	-85*	nt	0	nt
C[C@@H]1CN([C@H](C)CO)C(=O)c2c(c3ccccc3n2C)-c2ccccc2CO[C@@H]1CN(C)Cc1cccc(F)c1	-88*	nt	-2	nt
COc1cccc(NC(=O)N2C[C@@H](O)COC[C@H]3O[C@@H](CC(=O)NCCCN4CCOCC4)CC[C@@H]32)c1	9	nt	-2	nt
C[C@H]1CN([C@@H](C)CO)C(=O)c2cccc(NC(=O)CCCCCC(=O)Nc3ccccc3N)c2O[C@@H]1CN(C)Cc1ccc(-c2ccccc2)cc1	-93*	3	13	nt
C[C@@H]1CN([C@H](C)CO)C(=O)Cc2cc(NS(=O)(=O)c3cccs3)ccc2O[C@H]1CN(C)S(=O)(=O)c1ccc(Cl)cc1	-11	0	-2	18
C[C@@H]1CN([C@@H](C)CO)C(=O)c2cc(NC(=O)Nc3ccc(F)cc3)ccc2O[C@@H](C)CCCCO[C@H]1CN(C)C(=O)c1ccccc1	54	-1	-1	68
SMILES	Pf Dd2 inh	IDH1 mut inh	GASC1 inh	T cruzi growth
COc1ccc2c3c(n(C)c2c1)[C@@H](CO)NCC31CCN(Cc2ccc(-c3ccccn3)cc2)CC1	-88*	nt	0	nt
C[C@@H]1CN([C@@H](C)CO)C(=O)c2cc(NC(=O)Nc3ccc(C(F)(F)F)cc3)ccc2O[C@H]1CN(C)C(=O)Nc1cccc2ccccc12	-87*	2	1	-43
CO[C@@H]1CN(C)C(=O)c2cc(NC(=O)c3nc4ccccc4s3)ccc2OC[C@@H](C)N(Cc2ccncc2)C[C@H]1C	-87*	3	1	84
CC(=O)N(C)C[C@H]1Oc2cc(C#Cc3cccc(F)c3)ccc2S(=O)(=O)N([C@H](C)CO)C[C@@H]1C	-31	0	-3	64
COCC(=O)N(C)C[C@H]1Oc2ncc(C#Cc3cccnc3)cc2C(=O)N([C@H](C)CO)C[C@@H]1C	10	3	-2	36
C/C=C/c1ccc2c(c1)[C@H]1[C@H](CCN1S(=O)(=O)c1ccccc1C)[C@@H](CO)N2	-87*	nt	-4	nt
CC(=O)N(C)C[C@H]1Oc2cc(C#CCN(C)C)ccc2S(=O)(=O)N([C@@H](C)CO)C[C@H]1C	32	-4	4	24
O=C(Cc1cccnc1)N1CC(=O)N2[C@H](CO)[C@@H](c3ccc(C#CC4CCCC4)cc3)[C@@H]2C1	-31	nt	1	nt
CC(C)C#Cc1ccc2c(c1)O[C@H](CN(C)C(=O)C1CCC1)[C@H](C)CN([C@H](C)CO)S2(=O)=O	-23	nt	0	82
C[C@H]1CN([C@@H](C)CO)C(=O)c2cc(NC(=O)CCN3CCOCC3)ccc2O[C@@H]1CN(C)C	-4	-1	1	nt
C[C@@H]1CN([C@H](C)CO)C(=O)c2cc(NC(=O)Nc3ccc(F)cc3)ccc2O[C@@H](C)CCCCO[C@@H]1CN(C)S(=O)(=O)c1cccs1	-84*	nt	-1	-47
